# Measured values gathered from unrelated publications.
# Target: Aurora kinase A (AURKA, Homo sapiens, UniProt O14965)
# One construct used (O14965 1-403): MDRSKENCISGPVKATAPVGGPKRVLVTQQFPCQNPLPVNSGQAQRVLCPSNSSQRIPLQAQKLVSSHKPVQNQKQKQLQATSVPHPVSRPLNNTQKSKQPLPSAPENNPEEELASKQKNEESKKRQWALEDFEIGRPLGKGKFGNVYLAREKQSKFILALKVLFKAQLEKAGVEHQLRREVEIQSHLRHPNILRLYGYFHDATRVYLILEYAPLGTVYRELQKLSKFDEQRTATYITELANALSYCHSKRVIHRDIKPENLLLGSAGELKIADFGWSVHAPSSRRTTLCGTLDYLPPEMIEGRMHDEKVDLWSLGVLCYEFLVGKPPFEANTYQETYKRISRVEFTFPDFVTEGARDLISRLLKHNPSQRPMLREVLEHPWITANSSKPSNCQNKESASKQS
SMILES,read-out,action,method,concentration,measurement,value
CC(=O)ON=C1C=CC(=C(C#N)c2ccccc2)C=C1,enzyme activity,inhibitor,ADP detection,20 µM,activity vs control,66%
N#Cc1ccc(NC(=O)Nc2ccccc2)cc1,cell-free assay,,competition with immobilised ligand,25 µM,remaining binding,80%
C=CC(=O)N1CCC([C@@H]2CCNc3c(C(N)=O)c(-c4ccc(Oc5ccccc5)cc4)nn32)CC1,enzyme activity,inhibitor,,1 µM,inhibition,1%
C1=C/COCc2cc(ccc2OCCN2CCCC2)Nc2nccc(n2)-c2cccc(c2)COC/1,binding,,,0.1 µM,remaining binding,81%
C[C@H]1CC[C@H](n2c3cnccc3c3cnc(Nc4ccc5c(n4)CCN(C(=O)CO)C5)nc32)CC1,cell-free assay,,competition with immobilised ligand,1 µM,remaining binding,100%
C#Cc1cc(-c2cc(Nc3nc(N[C@@H](C)c4ccc(F)cn4)ncc3Cl)n[nH]2)ccc1C=O,enzyme activity,inhibitor,,0.2 µM,inhibition,82%
C=CC(=O)N1CCC[C@@H](n2nc(-c3ccc(Oc4ccccc4)cc3)c3c(N)ncnc32)C1,enzyme activity,inhibitor,,1 µM,inhibition,5%
CCCCC(=O)Nc1ccc(-c2ccc3ncn(CCC)c(=O)c3c2)cn1,binding,,competition with immobilised ligand,0.5 µM,remaining binding,100%
CN1CCN(C(=O)c2ccc(NC(=O)Nc3ccc(N(C)c4ccnc(Nc5ccc(CS(C)(=O)=O)cc5)n4)cc3)cc2)CC1,binding,,competition with immobilised ligand,1 µM,remaining binding,0%
COc1ccc2oc(-c3ccc4nc(N)oc4c3)c/c(=N\c3ccccc3NC(=O)CCN)c2c1,binding,,,1 µM,remaining binding,98%
